One may read the IC50 as the midpoint of a concentration-inhibition curve.

Sequence of Neuronal acetylcholine receptor; alpha9/alpha10 (Q9UGM1 whole entry): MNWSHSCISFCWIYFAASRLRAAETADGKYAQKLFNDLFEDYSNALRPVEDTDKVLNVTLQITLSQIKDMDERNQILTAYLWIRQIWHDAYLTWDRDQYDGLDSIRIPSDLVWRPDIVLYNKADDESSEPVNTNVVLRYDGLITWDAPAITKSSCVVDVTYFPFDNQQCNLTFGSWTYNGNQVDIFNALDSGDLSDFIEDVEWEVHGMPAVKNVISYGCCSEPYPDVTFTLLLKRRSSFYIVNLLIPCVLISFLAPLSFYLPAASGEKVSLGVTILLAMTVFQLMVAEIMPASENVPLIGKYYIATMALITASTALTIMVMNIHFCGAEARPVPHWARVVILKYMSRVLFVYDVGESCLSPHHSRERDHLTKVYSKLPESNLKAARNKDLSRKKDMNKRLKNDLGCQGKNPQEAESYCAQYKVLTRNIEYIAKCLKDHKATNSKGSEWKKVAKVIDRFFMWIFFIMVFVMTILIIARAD
Sequence of Neuronal acetylcholine receptor; alpha9/alpha10 (Q9GZZ6 whole entry): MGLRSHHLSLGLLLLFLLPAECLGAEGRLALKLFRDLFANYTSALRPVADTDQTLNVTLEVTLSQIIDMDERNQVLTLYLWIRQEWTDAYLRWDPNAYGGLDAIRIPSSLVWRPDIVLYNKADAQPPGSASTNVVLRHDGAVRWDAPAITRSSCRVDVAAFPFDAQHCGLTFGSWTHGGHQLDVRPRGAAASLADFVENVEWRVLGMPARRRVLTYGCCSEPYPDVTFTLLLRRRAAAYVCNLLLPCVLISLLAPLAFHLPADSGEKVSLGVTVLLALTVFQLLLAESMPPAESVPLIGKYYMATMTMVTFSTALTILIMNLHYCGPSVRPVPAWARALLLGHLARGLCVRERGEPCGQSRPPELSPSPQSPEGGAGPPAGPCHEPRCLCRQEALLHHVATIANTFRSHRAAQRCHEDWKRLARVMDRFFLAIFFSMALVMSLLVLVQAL

The target in the first assay is Nicotinic acetylcholine receptor alpha9/alpha10 (Rattus norvegicus, UniProt P43144+Q9JLB5). Format: cell-based, Oocyte.
Sequence of Nicotinic acetylcholine receptor alpha9/alpha10 (P43144 whole entry): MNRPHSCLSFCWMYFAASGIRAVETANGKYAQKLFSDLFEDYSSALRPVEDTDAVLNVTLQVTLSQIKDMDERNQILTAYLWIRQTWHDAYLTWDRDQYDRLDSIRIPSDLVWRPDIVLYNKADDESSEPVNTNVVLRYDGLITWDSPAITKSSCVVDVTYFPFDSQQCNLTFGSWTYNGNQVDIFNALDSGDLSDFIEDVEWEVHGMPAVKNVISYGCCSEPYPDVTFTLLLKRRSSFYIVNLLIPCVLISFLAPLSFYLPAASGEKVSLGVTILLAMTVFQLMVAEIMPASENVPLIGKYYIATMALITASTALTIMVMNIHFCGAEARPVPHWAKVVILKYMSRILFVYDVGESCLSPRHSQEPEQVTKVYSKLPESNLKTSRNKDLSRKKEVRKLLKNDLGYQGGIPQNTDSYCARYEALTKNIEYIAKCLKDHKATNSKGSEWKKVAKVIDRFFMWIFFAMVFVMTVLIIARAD
Sequence of Nicotinic acetylcholine receptor alpha9/alpha10 (Q9JLB5 whole entry): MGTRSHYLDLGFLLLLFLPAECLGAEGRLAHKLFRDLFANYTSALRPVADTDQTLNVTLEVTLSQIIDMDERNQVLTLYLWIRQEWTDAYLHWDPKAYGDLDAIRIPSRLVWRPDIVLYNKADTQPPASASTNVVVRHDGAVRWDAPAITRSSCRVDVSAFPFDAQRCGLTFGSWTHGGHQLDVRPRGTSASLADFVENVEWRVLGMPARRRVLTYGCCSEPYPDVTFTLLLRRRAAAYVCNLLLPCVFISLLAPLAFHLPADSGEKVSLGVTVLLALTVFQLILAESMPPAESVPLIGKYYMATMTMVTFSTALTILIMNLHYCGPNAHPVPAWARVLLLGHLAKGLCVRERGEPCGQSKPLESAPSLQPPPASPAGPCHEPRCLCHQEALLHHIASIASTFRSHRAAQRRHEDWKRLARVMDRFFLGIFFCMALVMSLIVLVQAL
In the case of `N=C(N)NCCC[C@H](NC(=O)[C@@H]1CSSC[C@@H]2NC(=O)[C@@H](NC(=O)CN)CSSC[C@H](NC(=O)[C@H](CCCNC(=N)N)NC(=O)[C@@H]3CCCN3C(=O)[C@H](CC(=O)O)NC(=O)[C@H](CO)NC2=O)C(=O)N[C@@H](CCCNC(N)=O)C(=O)N[C@@H](Cc2ccc(O)cc2)C(=O)N[C@@H](CCCNC(=N)N)C(=O)N1)C(=O)O`, the half-maximal inhibitory concentration (IC50) worked out at 1.49 nM.

In a further assay the target is Neuronal acetylcholine receptor; alpha9/alpha10 (Homo sapiens, UniProt Q9GZZ6+Q9UGM1). The assay is described as follows: Inhibition of human alpha9alpha10 nAChR expressed in xenopus oocytes assessed as inhibition of Ach- induced response at -70 mV holding potential and measured for 1 to 5 days in presence of Ach stimulation by voltage-clamp based electrophysiological method. In kind it is cell-based, Oocyte. The method, boiled down:
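Two-electrode voltage clamp on Xenopus oocytes expressing human α9α10, recorded 1–5 d after injection. Held at −70 mV at room temperature in Ca²⁺-containing ND-96. A 1 s pulse of 100 µM ACh was given every 60 s and peptide was flowed on. IC50 with 95% CI from 3–5 separate oocytes.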
As for `C[C@@H](O)[C@@H]1NC(=O)[C@H]2NC(=O)[C@H](NC(=O)CN)CSSC[C@H](NC(=O)[C@H](CCCNC(=N)N)NC(=O)[C@@H]3CCCN3C(=O)[C@H](CC(=O)O)NC1=O)C(=O)N[C@@H](CCCNC(=N)N)C(=O)N[C@@H](Cc1ccc(O)c(I)c1)C(=O)N[C@@H](CCCN)C(=O)N[C@H](C(=O)N[C@H](CC(=O)N[C@@H](CCC(=O)O)C(=O)O)Cc1ccc(O)cc1)CSSC2(C)C`, the concentration for half-maximal inhibition (IC50) turned out to be 0.4 nM.
`C[C@@H](O)[C@@H]1NC(=O)[C@H]2NC(=O)[C@H](NC(=O)CN)CSSC[C@H](NC(=O)[C@H](CCCNC(=N)N)NC(=O)[C@@H]3CCCN3C(=O)[C@H](CC(=O)O)NC1=O)C(=O)N[C@@H](CCCNC(=N)N)C(=O)N[C@@H](Cc1ccc(O)c(I)c1)C(=O)N[C@@H](CCCN)C(=O)N[C@H](C(=O)N[C@H](CC(=O)N[C@@H](CCCN)C(=O)O)Cc1ccc(O)cc1)CSSC2(C)C`: the IC50 stood at 0.34 nM.
Same read-out and setting: with `C[C@@H](O)[C@@H]1NC(=O)[C@H]2NC(=O)[C@H](NC(=O)CN)CSSC[C@H](NC(=O)[C@H](CCCNC(=N)N)NC(=O)[C@@H]3CCCN3C(=O)[C@H](CC(=O)O)NC1=O)C(=O)N[C@@H](CCCNC(=N)N)C(=O)N[C@@H](Cc1ccc(O)c(I)c1)C(=O)N[C@@H](CCCN)C(=O)N[C@H](C(=O)N[C@H](CC(=O)N[C@@H](CCCNC(N)=O)C(=O)O)Cc1ccc(O)cc1)CSSC2(C)C` the figure was 0.26 nM; with `C[C@@H](O)[C@@H]1NC(=O)[C@H]2NC(=O)[C@H](NC(=O)CN)CSSC[C@H](NC(=O)[C@H](CCCNC(=N)N)NC(=O)[C@@H]3CCCN3C(=O)[C@H](CC(=O)O)NC1=O)C(=O)N[C@@H](CCCNC(=N)N)C(=O)N[C@@H](Cc1ccc(O)c(I)c1)C(=O)N[C@@H](CCCN)C(=O)N[C@H](C(=O)N[C@H](CC(=O)N[C@H](CCCNC(=N)N)C(=O)O)Cc1ccc(O)cc1)CSSC2(C)C`, 4 nM.
The same measure, in the same setting: with `C[C@@H](O)[C@@H]1NC(=O)[C@H]2NC(=O)[C@H](NC(=O)CN)CSSC[C@H](NC(=O)[C@H](CCCNC(=N)N)NC(=O)[C@@H]3CCCN3C(=O)[C@H](CC(=O)O)NC1=O)C(=O)N[C@@H](CCCNC(=N)N)C(=O)N[C@@H](Cc1ccc(O)c(I)c1)C(=O)N[C@@H](CCCN)C(=O)N[C@H](C(=O)N[C@H](CC(=O)N[C@@H](CCCCN)C(=O)O)Cc1ccc(O)cc1)CSSC2(C)C` the figure was 0.36 nM; with `C[C@@H](O)[C@@H]1NC(=O)[C@@H]2CSSC[C@@H](C(=O)N[C@@H](Cc3ccc(O)cc3)C(=O)O)NC(=O)[C@H](CCC(N)=O)NC(=O)[C@H](Cc3ccc(O)c(I)c3)NC(=O)[C@H](CCCNC(N)=O)NC(=O)[C@@H](NC(=O)[C@H](CCCNC(=N)N)NC(=O)[C@@H]3CCCN3C(=O)[C@H](CC(=O)O)NC1=O)C(C)(C)SSC[C@@H](NC(=O)CN)C(=O)N2`, above 1000 nM.
Take `C[C@@H](O)[C@@H]1NC(=O)[C@H]2NC(=O)[C@H](NC(=O)CN)CSSC[C@H](NC(=O)[C@H](CCCNC(=N)N)NC(=O)[C@@H]3CCCN3C(=O)[C@H](CC(=O)O)NC1=O)C(=O)N[C@@H](CCCNC(N)=O)C(=O)N[C@@H](Cc1ccc(O)c(I)c1)C(=O)N[C@@H](CCC(N)=O)C(=O)N[C@H](C(=O)N[C@@H](Cc1ccc(O)cc1)C(=O)O)CSSC2(C)C`: the IC50 was determined as 1.3 nM.
The same measure, in the same setting: under `C[C@@H](O)[C@@H]1NC(=O)[C@@H]2CSSC[C@@H](C(=O)N[C@@H](Cc3ccc(O)cc3)C(=O)O)NC(=O)[C@H](CCC(N)=O)NC(=O)[C@H](Cc3ccc(O)c(I)c3)NC(=O)[C@H](CCCNC(=N)N)NC(=O)[C@H](CSSC[C@@H](NC(=O)CN)C(=O)N2)NC(=O)[C@H](CCCNC(N)=O)NC(=O)[C@@H]2CCCN2C(=O)[C@H](CC(=O)O)NC1=O` stands 1.4 nM.

Source of the values: ChEMBL document CHEMBL5214907 (J Med Chem, 2021).
